# An excerpt weighted towards active compounds, which were near 1.5% of everything screened.
# T cell modulator = modulators of CD8 T cell-vesicle binding, primary screen, mouse 2C CD8+ T cells, flow cytometry; 2C CD8+ T cell-vesicle binding; stronger effect = lower value; response (vesicle binding), % at 7 µM; 330,000 compounds, 0.068% hits; AID 2052, 2009;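 active = response, share of CD8 T cells binding vesicles, and their 90th percentile fluorescence all below set limits, cut at about 80% in these data, passing the limit was not always enough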;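 also: values below 100% mean blocked vesicle binding to the CD8+ T cells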
#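 material = purified 2C TCR transgenic mouse naive CD8+ T cells | controls = Unloaded micro-vesicles (low), QL9 vesicles with 0.7% DMSO (high) | detection = cytometric PE anti-B7-1 and Alexa647 anti-CD8 signals after 1% paraformaldehyde fixation | incubation = binding step 1.5 h, 37 °C, antibody labelling 20 min, ice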
# LANA-H2B inh = blockers of LANA interaction with H2A/H2B – biochemical, FP readout, HTS, primary screen | Protein LANA1 (Human herpesvirus 8 type P (isolate GK18)), Q9QR71 | cell-free LANA-H2A/H2B peptide, fluorescence polarization | inhibition, % (no concentration beside the values) | 320,000 compounds, 0.6% hits | AID 2629, 2010; in the data active = inhibition mostly above about 10%, no sharp cut-off; inactive = mostly below about 6.7%
# HDAC3 inhib = HDAC3 deacetylase inhibitors, primary screen, biochemical, fluorescence, cell-free homogeneous | Histone deacetylase 3 (Homo sapiens), O15379 | recombinant HDAC3, fluorogenic peptide/trypsin coupled | inhibition, % at 8.3 µM | 320,000 compounds, 0.15% hits; in the data active = inhibition above about 26%, passing the limit was not always enough; inconclusive = no clear call, values can overlap the other calls
# Arrestin-AP2 inh = inhibitors of beta-arrestin/AP2 binding, primary screen, biochemical, GPCR trafficking, flow cytometry; beta-arrestin 1 C-terminal peptide binding to AP2 beta2-adaptin appendage (human); 340,000 compounds, 0.31% hits; inhibition, % at 10 µM; FITC-arrestin peptide / GST-AP2 beads; AP2 beta2 appendage carries R879A mutation;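 active = inhibition above a set limit, near 3 SD of compounds lacking own fluorescence, cut at about 54% in these data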;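 also: plate controls were DMSO wells for no effect and 5 µM unlabelled arrestin peptide for full effect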
#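 System: GST-AP2 R879A bound to glutathione beads, E. coli-expressed. Also added: 50 nM FITC-arrestin peptide. Schedule: compound with beads 12 min RT, then probe 1 h RT. Signal: bead flow cytometry, FITC channel. Read-out basis: percent response.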
# DSG3 Ab inh = inhibitors of pemphigus antibody binding to DSG3, primary screen, biochemical, bead-based, flow cytometry, scFv-GFP; DSG3-coupled beads, scFv-anti-DSG3-GFP binding; stronger effect = lower value; binding (percent of control), % at 10 µM; Desmoglein-3 (Homo sapiens), P32926; 310,000 compounds, 0.48% hits; AID 588358, 2011;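 active = binding more than 3 SD below its plate's average and above zero; inconclusive = below that plate limit but binding exactly zero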
# Numbers without * were called inactive; i = inactive; ? = inconclusive; . = no result given; + = active, no number.
SMILES,T cell modulator,LANA-H2B inh,HDAC3 inhib,Arrestin-AP2 inh,DSG3 Ab inh
Cc1ccccc1-n1sc2cc(F)ccc2c1=O,301,-3,20,-7,69*
COc1ccc(S(=O)(=O)N2CCCCCC2)cc1C(=O)NCc1ccco1,156,3,3,4,.
CCn1c(C)nc2cc(C(=O)NNC(=O)Nc3cccc(Cl)c3)ccc21,245,6,6,-3,100
O=C1C=C(c2ccc3ccccc3c2)C[C@@H](c2ccc(F)cc2)C1,566,21*,1,-1,104
CCOc1ccccc1-c1nc(-c2ccncc2)no1,358,-2,3,-11,96
COCCCn1c(C)csc1=Nc1cccnc1,294,9,2,-5,101
COc1ncnc2c1ncn2CCCN(C)Cc1ccco1,.,.,.,.,105
Cc1nnc(SC(C)C(=O)NC2CCCCC2)[nH]c1=O (stereo not drawn),.,.,.,-14,98
CCN1CCN(C(CNS(=O)(=O)c2ccc(OC)cc2)c2cccnc2)CC1 (stereo not drawn),549,14*,.,2,108
COc1cccc(OCC(O)CN2C(C)CCCC2C)c1 (stereo not drawn),263,4,-10,0,124
Cc1ccc(C(=O)O)cc1[N+](=O)[O-],426,-5,3,-12,98
CNC(=O)c1ccc(NC(=O)CC2SC(N3CCCC3)=NC2=O)cc1 (stereo not drawn),i,50*,0,17,107
COc1ccccc1NC(=O)c1ccc(C(=O)c2ccccc2)o1,282,-2,6,9,118
O=C(COC(=O)CN1C(=O)NC2(CCCC2)C1=O)Nc1ccccc1C(F)(F)F,398,-9,?,3,101
O=C(CSC1=NCCS1)c1ccc(Cl)cc1,927,-1,72*,22,106
COc1ccc(C(=O)Oc2ccc3c(c2)OCO3)cc1OC,i,-1,-9,-6,21*
COc1cccc(CNC(=O)c2ccc(NC(=O)CC3SC(N4CCCC4)=NC3=O)cc2)c1 (stereo not drawn),456,39*,5,3,98
COc1ccc(CCn2c(NN)nc3c2c(=O)[nH]c(=O)n3C)cc1,i,4,-4,0,79*
O=C(Nc1ccnn1C1CCN(CCCc2ccccc2)CC1)c1ccccc1Cl,i,5,1,17,104
NC(=O)C1CCN(c2nc(-c3cccs3)cs2)CC1,i,4,-2,-10,105
Cc1nc(SCc2nc3c([N+](=O)[O-])cccc3[nH]2)c2oc3ccccc3c2n1,284,-3,-10,-1,32*
O=C(Nc1cc(C(=O)N2CCCC2)ccc1N1CCCC1)c1ccccc1F,285,-2,-2,-5,99
O=C(CCc1c[nH]c2ccccc12)N1CCCCCCC1,388,60*,4,1,120
Cc1ccc(CNC(=O)c2ccc(F)c(S(=O)(=O)N3CCOCC3)c2)cc1,.,.,.,37,105
COc1ccc(OC)c(NC(=O)c2cc(-c3cc(Cl)ccc3O)n[nH]2)c1,651,-2,4,1,105
SMILES,T cell modulator,LANA-H2B inh,HDAC3 inhib,Arrestin-AP2 inh,DSG3 Ab inh
COC(=O)c1ccc(NC(=O)CSc2nc3cccnc3n2C)cc1,346,2,-5,5,.
COc1ccc(-c2cc(C(=O)N3CCOCC3)c3cc(C)ccc3n2)cc1,324,18*,-82,0,100
O=C(Nc1c(C(=O)N2CCOCC2)cnn1-c1ccccc1)c1ccc(F)cc1,237,0,-4,6,78
CN(CC(=O)NCC(c1ccco1)N1CCCCC1)S(=O)(=O)c1ccc(Cl)cc1 (stereo not drawn),545,-4,2,-10,104
Oc1c(N=NC(=S)Nc2ccccc2F)c2ccccc2n1Cc1ccccc1F,212,-1,-1,3,95
CC1CCCCC1NC(=O)COC(=O)c1c2c(nc3ccccc13)/C(=C\c1ccco1)CC2 (stereo not drawn),.,.,.,20,115
CC(C)NC(=O)c1ccc(NC(=O)CC2SC(N3CCCC3)=NC2=O)cc1 (stereo not drawn),599,+,-6,.,.
O=C(O)c1cc(S(=O)(=O)N2CCN(S(=O)(=O)c3ccc4ccccc4c3)CC2)ccc1Br,156,1,-8,-9,116
Cc1nn(C)cc1C(C(=O)NC1CCCCC1)N(Cc1ccc(F)cc1)C(=O)c1cnccn1 (stereo not drawn),594,1,-4,-7,54*
CN(C(=O)c1ccccc1C(=O)OCC(=O)c1ccc(F)cc1)c1ccccc1,330,-2,0,15,91
COc1ccc(NS(=O)(=O)c2cn(C)cn2)cc1OC,i,1,-3,2,103
CCC(C)(C)NC(=O)C(c1ccncc1)N(C(=O)Cn1nnc2ccccc21)c1cc2c(cc1C(C)=O)OCO2 (stereo not drawn),269,1,-3,-4,84*
O=C(CN1C(=O)c2ccccc2C1=O)NC(Cc1ccccc1)C(=O)O (stereo not drawn),.,.,.,6,89
COc1ccc(NC(=O)CCn2c(=S)[nH]c3ccccc3c2=O)cc1OC,306,4,1,-21,63*
O=C(CSc1cccc[n+]1[O-])Nc1ccccc1Oc1ccccc1,138,+,3,-16,.
CN(C)c1ccc(/C=N/NC(N)=S)cc1[N+](=O)[O-],275,25*,-4,14,112
Cc1ccc(-n2c(-c3ccncc3)nnc2-c2cccs2)cc1,190,-3,-9,-1,-8.5*
Nc1nonc1OCCN1CCN(c2ccc([N+](=O)[O-])c3cccnc23)CC1,531,1,5,-3,101
O=C(C1CCN(S(=O)(=O)c2cccc3cccnc23)CC1)N1CCN(c2ccccc2)CC1,277,1,-6,20,108
CCN1CCN(S(=O)(=O)Cc2ccccc2Cl)CC1,747,-1,-8,-5,110
O=C1N=c2ccccc2=C1c1sc(Nc2ccc(O)cc2)nc1O,.,.,.,4,-15*
CC(C)CC(=O)N1CCN(C(=O)c2ccc(F)cc2)CC1,243,16*,-10,6,114
Cc1cccc(N(Cc2ccccc2)C(=O)c2ccc(S(C)(=O)=O)cc2)c1,296,23*,6,2,137
CN(C)/C(=N\S(=O)(=O)c1ccccc1)c1ccc(F)cc1,430,16*,1,6,109
O=C(Cn1nnc(-c2ccc(F)cc2)n1)Nc1ccc2c(c1)OCCO2,207,1,?,34,100
